These results are taken from article PMC8943622 (Journal of Cerebral Blood Flow & Metabolism, 2021).

pKd: −log10 of the molar value. “And” between values parts separate entries of the source, which are not always exact repeats. Identical values can stand only once. Like-named read-outs stand apart in the source and are kept apart here.

The test system of data set [1] is MAGL. The data set is described as follows: [18F]T-401 PET after JW642 pretreatment. The format is in vivo, rhesus monkey (Macaca mulatta).
A short description of data set [2]: Radiometabolite analysis of [18F]T-401 in arterial plasma. The class given is in vivo, rhesus monkey. The settings on record: 30 min after injection; baseline and JW642 blockade. The method in brief:
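Anaesthetised monkeys had 24 serial saphenous-artery samples taken over the 120 min scan. Plasma was separated at 15000 × g, 3 min, 4 °C. Samples from 2, 5, 10, 30, 60, 90 and 120 min went to HPLC (Atlantis T3, acetonitrile/H2O 40/60, 1.0 mL/min, 254 nm). Decay-corrected parent-to-total radioactivity came from peak areas. Blockade used i.v. test compound 0.01–0.3 mg/kg, 5 min before the radioligand, in one monkey.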

The test system of data set [3] is MAGL. The class given is in vivo, rhesus monkey (Macaca mulatta). The settings on record: baseline; for VT mean: mean of three monkeys; for VT: M187.
Data set [4] deals with T1, MAGL (Macaca mulatta, UniProt H9ESL3).
T1 sequence (H9ESL3 1-303): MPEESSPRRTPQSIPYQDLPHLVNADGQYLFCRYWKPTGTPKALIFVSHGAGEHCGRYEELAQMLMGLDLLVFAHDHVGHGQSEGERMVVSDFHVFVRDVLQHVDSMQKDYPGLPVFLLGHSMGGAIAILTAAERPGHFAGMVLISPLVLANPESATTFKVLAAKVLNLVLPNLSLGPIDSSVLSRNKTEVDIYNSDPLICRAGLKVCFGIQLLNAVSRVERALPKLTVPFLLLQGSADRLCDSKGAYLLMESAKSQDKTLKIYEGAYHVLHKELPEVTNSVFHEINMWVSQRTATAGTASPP
The data set is described as follows: In vivo Scatchard plot analysis of baseline [18F]T-401 PET data. Also noted: species or system rhesus monkey. The gist of the method:
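Three male rhesus monkeys (5–7 kg) were given ketamine 10 mg/kg i.m., then intubated and kept on 1–2% isoflurane, with a heating pad. After a 68Ge–68Ga transmission scan, a 120 min 3D list-mode emission scan began at i.v. radioligand injection (356 ± 50 MBq, 343 ± 68 GBq/μmol). Baseline data were analysed by Scatchard plot to give KD and Bmax in representative ROIs.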

As for `O=C(OC(C(F)(F)F)C(F)(F)F)N1CCN(Cc2cccc(Oc3ccccc3)c2)CC1` [JW642], the “EC50, plasma JW642 concentration inducing 50% occupancy of MAGL” value with MAGL [1] (Hill's plot of occupancy versus plasma concentration, monkey M187) is 0.126 µg/mL and 0.1261 µg/mL. The MAGL occupancy is 20% in the data set on MAGL [1] (JW642 0.01 mg/kg i.v., Lassen's plot); 94% and 93% in the data set on MAGL [1] (JW642 0.3 mg/kg i.v., Lassen's plot, 0.3 mg/kg).
A word on the pKd: it is the Kd on a negative log10 scale, so that one unit is a factor of ten. For the compound `Cc1ccnc([18F])c1-c1cccc(N2C[C@H](N3CCN(C(=O)c4nccs4)CC3)CC2=O)c1` [[^18F]T-401, (4R)-1-{3-[2-[^18F]fluoro-4-methylpyridin-3-yl]phenyl}-4-[4-(1,3-thiazol-2-ylcarbonyl)piperazin-1-yl]pyrrolidin-2-one], the “parent fraction in arterial plasma” value in data set [2] was “approximately 30%”. Also, the VT mean with MAGL [3] (CB) stood at 7.17 mL/cm^3; with MAGL [3] (FCX) it was 11.7 mL/cm^3; in the data set with MAGL [3] (HIP), 5.95 mL/cm^3; in the data set with MAGL [3] (OCC) it was 9.96 mL/cm^3; with MAGL [3] (Pons) it was 4.73 mL/cm^3; in the data set on MAGL [3] (STR) it was 9.05 mL/cm^3. In the data set with MAGL [3] (THA), this compound yielded a VT mean of 6.36 mL/cm^3. Also, the VT in the data set with MAGL [3] (OCC) is reported as 11.89 mL/cm^3; in the data set on MAGL [3] (STR) it was 12.51 mL/cm^3. Also, the “time of peak brain uptake after injection” value with MAGL [3] (monkey brain) is 5 to 15 min. In the data set on MAGL [3] (printed as striatum), the “mean VT, upper end of range” value is 11.7 mL/cm^3. In addition, in the data set on MAGL [1] (Lassen's plot, averaged x-intercept of regression lines, monkey brain), the “non-displaceable distribution volume (VND)” value turned out to be 0.69 mL/cm^3. Further, in the data set on MAGL [1] (pons), the “VND as portion of VT” value is given as 14.6%. Also, the results for the negative-log Kd (pKd) on MAGL [4] (FCX) and at MAGL [4] (HIP) were 8.38 and 8.96, respectively.
